Measured values taken from ChEMBL document CHEMBL3351394 (J Med Chem, 2014).
≈ marks a conversion by molar mass, not a printed value.

Experiments:
[1] = target: T1, Bile acid receptor (Homo sapiens) (UniProt Q96RI1); experiment: Agonist activity at FXR in human HepG2 cells assessed as induction of CYP7A1 mrNA expression at 10 uM by quantitative PCR method; format: cell-based
T1 sequence (whole entry): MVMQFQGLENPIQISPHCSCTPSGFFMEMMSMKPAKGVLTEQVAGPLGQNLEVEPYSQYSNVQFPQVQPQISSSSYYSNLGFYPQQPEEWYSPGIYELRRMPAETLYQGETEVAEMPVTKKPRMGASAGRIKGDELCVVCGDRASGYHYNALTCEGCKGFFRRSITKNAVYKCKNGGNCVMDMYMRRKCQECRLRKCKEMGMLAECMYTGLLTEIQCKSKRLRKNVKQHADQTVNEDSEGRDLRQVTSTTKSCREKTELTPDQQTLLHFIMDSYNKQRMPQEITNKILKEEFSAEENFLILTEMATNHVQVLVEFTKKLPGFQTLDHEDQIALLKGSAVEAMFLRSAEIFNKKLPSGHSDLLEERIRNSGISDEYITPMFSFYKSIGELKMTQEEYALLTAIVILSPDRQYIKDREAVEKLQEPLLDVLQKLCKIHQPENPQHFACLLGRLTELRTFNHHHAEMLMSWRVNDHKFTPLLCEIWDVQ
Method in brief: (§1)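 HepG2 cells were seeded at 2 × 10⁶ per well. After 24 h they were switched to MEM with 1% charcoal-stripped FCS, and 24 h later dosed with compound (0.1, 0.3, 1, 3, 10 μM; 0.1% DMSO final) for 24 h. Total RNA was reverse transcribed and analysed by qPCR, GAPDH-normalized, ΔΔCt method. Samples were run in duplicate in ≥4 independent experiments.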

[2] = target: T1, Bile acid receptor (Homo sapiens); experiment: Agonist activity at FXR in human HepG2 cells assessed as induction of OSTalpha mrNA expression at 0.1 uM by quantitative PCR method; format: cell-based; method in brief: as §1
[3] = target: T1, Bile acid receptor (Homo sapiens); experiment: Agonist activity at FXR in human HepG2 cells assessed as induction of OSTalpha mrNA expression at 10 uM by quantitative PCR method; format: cell-based; method in brief: as §1
[4] = target: T1, Bile acid receptor (Homo sapiens); experiment: Agonist activity at FXR in human HepG2 cells assessed as induction of BSEP mrNA expression at 0.1 uM by quantitative PCR method; format: cell-based; method in brief: as §1
[5] = target: T1, Bile acid receptor (Homo sapiens); experiment: Agonist activity at FXR in human HepG2 cells assessed as induction of BSEP mrNA expression at 0.3 uM by quantitative PCR method; format: cell-based; method in brief: as §1
[6] = target: T1, Bile acid receptor (Homo sapiens); experiment: Agonist activity at FXR in human HepG2 cells assessed as induction of BSEP mrNA expression at 1 uM by quantitative PCR method; format: cell-based; method in brief: as §1
[7] = target: T2, Peroxisome proliferator-activated receptor gamma (Homo sapiens) (UniProt P37231); experiment: (§2) Activity at GAL4-tagged PPARgamma (unknown origin) expressed in COS7 cells assessed as receptor transactivation by luciferase reporter gene assay; format: cell-based; conditions: COS-7
T2 sequence (whole entry): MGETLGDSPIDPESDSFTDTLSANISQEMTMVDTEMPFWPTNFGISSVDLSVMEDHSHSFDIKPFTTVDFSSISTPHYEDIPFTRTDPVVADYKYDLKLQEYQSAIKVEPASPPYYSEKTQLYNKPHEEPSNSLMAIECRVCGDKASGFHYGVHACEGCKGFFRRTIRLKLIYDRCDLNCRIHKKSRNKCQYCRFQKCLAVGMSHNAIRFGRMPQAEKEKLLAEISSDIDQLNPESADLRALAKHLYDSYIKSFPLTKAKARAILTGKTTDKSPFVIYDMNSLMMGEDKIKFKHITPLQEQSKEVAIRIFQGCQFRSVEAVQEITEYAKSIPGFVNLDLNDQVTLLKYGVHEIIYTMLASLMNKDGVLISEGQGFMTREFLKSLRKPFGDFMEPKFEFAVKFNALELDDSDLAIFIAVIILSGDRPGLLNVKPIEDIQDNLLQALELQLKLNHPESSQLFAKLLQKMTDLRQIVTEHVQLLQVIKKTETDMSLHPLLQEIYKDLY
Method in brief: (§3)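 Each PPAR subtype was tested as a Gal4 fusion carrying the human hinge region and LBD (cDNA from human monocytes) in transiently transfected COS-7 cells (Lipofectamine LTX), with a pFR-Luc reporter and pRL-SV40 for normalization. Compound in 0.1% DMSO was added 5 h post-transfection and incubated overnight. Firefly/renilla RLU was scaled to 1 μM GW7647 (α), L165,041 (δ) or pioglitazone (γ).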

[8] = target: T3, Peroxisome proliferator-activated receptor gamma (Homo sapiens, UniProt P37231); experiment: as §2; format: cell-based, COS-7; method in brief: as §3
T3 sequence (P37231 whole entry): T2 sequence (whole entry)

[9] = target: T4, Peroxisome proliferator-activated receptor alpha (Homo sapiens, UniProt Q07869); experiment: Activity at GAL4-tagged PPARalpha (unknown origin) expressed in COS7 cells assessed as receptor transactivation by luciferase reporter gene assay; format: cell-based, COS-7; method in brief: as §3
T4 sequence (Q07869 whole entry): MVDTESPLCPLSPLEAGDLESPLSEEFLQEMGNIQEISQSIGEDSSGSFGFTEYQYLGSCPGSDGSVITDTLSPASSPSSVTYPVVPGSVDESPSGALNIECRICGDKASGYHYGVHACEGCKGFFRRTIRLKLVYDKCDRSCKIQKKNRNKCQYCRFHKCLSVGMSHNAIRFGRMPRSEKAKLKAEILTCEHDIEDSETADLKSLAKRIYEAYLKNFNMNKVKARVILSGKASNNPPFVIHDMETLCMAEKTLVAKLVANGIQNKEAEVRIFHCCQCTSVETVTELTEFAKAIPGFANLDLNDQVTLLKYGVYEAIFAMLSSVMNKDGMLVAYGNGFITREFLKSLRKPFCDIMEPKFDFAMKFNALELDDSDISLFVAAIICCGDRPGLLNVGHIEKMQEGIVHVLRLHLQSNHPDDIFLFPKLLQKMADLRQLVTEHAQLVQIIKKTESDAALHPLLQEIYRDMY

Homo sapiens = species on record: Homo sapiens; experiment: Selectivity index, ratio of EC50 for human TGR5 to EC50 for human FXR
[10] = Aqueous solubility of the compound; format: physicochemical; conditions: water (aqueous)
HeLa = experiment: Cytotoxicity against human HeLa cells assessed as compound concentration causing reduction in cell viability by reporter gene assay; format: cell-based
HepG2 = experiment: Cytotoxicity against human HepG2 cells assessed as compound concentration causing reduction in cell viability by WST1 assay; format: cell-based
Method in brief: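 WST-1 viability in HepG2 cells (3 × 10⁴ per well) in DMEM with 1% FCS, after 48 h exposure to 1, 10, 30 and 100 μM compound. Controls were Revlotron 100 μM (positive) and zileuton 100 μM or DMEM/1% DMSO (negative). WST reagent was added for 45 min and absorbance read at 450/620 nm; untreated set as 100%. Three repeats in triplicate.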

Activity [1]: 57%
Activity [2]: 151%
Activity [3]: 234%
Emax [7]: 81%
EC50 [8]: 2.99 µM
EC50 [9]: > 10 µM
Ratio EC50 (Homo sapiens): > 1000
solubility [10]: 2.6 µg/mL (≈ 5.82 µM)
Compound: COc1ccc(C(=O)Nc2cccc(C(=O)O)c2)c(NC(=O)c2ccc(C(C)(C)C)cc2)c1
Activity [4]: 294%
Activity [5]: 300%
Activity [6]: 319%
Activity (HeLa): >= 30 uM
Activity (HepG2): >= 30 uM
